Assay results published in ChEMBL document CHEMBL1141699, “Design, synthesis, and antibacterial activities of novel 3,6-bicyclolide oximes: length optimization and zero carbon linker oximes” (2008).
In brackets after ≈: the same amount, converted by molar mass.

How the values were obtained:
Format in all cases: functional
Streptococcus pyogenes [1] = assay: Antibacterial activity against efflux-resistant Streptococcus pyogenes 1323 expressing mefA by broth-microdilution method
Method in brief: (§1)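 MIC (µg/ml) by broth microdilution following CLSI standards.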

Haemophilus influenzae [2] = assay: Antibacterial activity against ampicillin-susceptible Haemophilus influenzae by broth-microdilution method
Moraxella catarrhalis = assay: Antibacterial activity against Moraxella catarrhalis by broth-microdilution method
Method in brief: (§2)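 MICs were determined by broth microdilution following CLSI standards and reported in µg/ml.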

Staphylococcus aureus [3] = assay: Antibacterial activity against methicillin-resistant Staphylococcus aureus 33591 by broth-microdilution method; method in brief: as §1
Streptococcus pneumoniae [4] = assay: Antibacterial activity against efflux-resistant Streptococcus pneumoniae 7701 expressing mefA by broth-microdilution method; method in brief: as §1
Staphylococcus aureus [5] = assay: Antibacterial activity against erythromycin-susceptible Staphylococcus aureus 29213 by broth-microdilution method; conditions: ATCC29213; method in brief: as §1
Streptococcus pyogenes [6] = assay: Antibacterial activity against erythromycin-susceptible Streptococcus pyogenes 19615 by broth-microdilution method; method in brief: as §2
Haemophilus influenzae [7] = assay: Antibacterial activity against ampicillin-resistant Haemophilus influenzae 33929 expressing beta-lactamase by broth-microdilution method; method in brief: as §1
Streptococcus pneumoniae [8] = assay: Antibacterial activity against MLSB-resistant Streptococcus pneumoniae 700906 expressing erm by broth-microdilution method; method in brief: as §1
Streptococcus pneumoniae [9] = assay: Antibacterial activity against erythromycin-susceptible Streptococcus pneumoniae 49619 by broth-microdilution method; method in brief: as §1
Streptococcus pyogenes [10] = assay: Antibacterial activity against MLSB-resistant Streptococcus pyogenes 2912 expressing ermA by broth-microdilution method; method in brief: as §1
Staphylococcus aureus [11] = assay: Antibacterial activity against MLSB-resistant Staphylococcus aureus 27660 expressing ermA by broth-microdilution method; method in brief: as §1

SMILES | MIC (Streptococcus pyogenes [1]) [mg/L] | MIC (Haemophilus influenzae [2]) [mg/L] | MIC (Moraxella catarrhalis) [mg/L] | MIC (Staphylococcus aureus [3]) [mg/L] | MIC (Streptococcus pneumoniae [4]) [mg/L] | MIC (Staphylococcus aureus [5]) [mg/L] | MIC (Streptococcus pyogenes [6]) [mg/L] | MIC (Haemophilus influenzae [7]) [mg/L] | MIC (Streptococcus pneumoniae [8]) [mg/L] | MIC (Streptococcus pneumoniae [9]) [mg/L] | MIC (Streptococcus pyogenes [10]) [mg/L] | MIC (Staphylococcus aureus [11]) [mg/L]
CC[C@H]1OC(=O)[C@H](C)[C@H]2OC/C(=N\Oc3ccc4ccccc4c3)CCO[C@](C)(C[C@@H](C)C(=O)[C@H](C)[C@H]3NC(=O)O[C@@]31C)[C@H](O[C@@H]1O[C@H](C)C[C@H](N(C)C)[C@H]1O)[C@H]2C | 0.125 (≈ 0.154 µM) | 4 (≈ 4.94 µM) | 0.25 (≈ 0.309 µM) | 32 (≈ 39.5 µM) | 0.125 (≈ 0.154 µM) | 0.25 (≈ 0.309 µM) | ≤ 0.06 | 8 (≈ 9.88 µM) | 0.5 (≈ 0.617 µM) | ≤ 0.06 | 2 (≈ 2.47 µM) | 0.25 (≈ 0.309 µM)
CC[C@H]1OC(=O)[C@H](C)[C@H]2OC/C(=N\Oc3ccccc3)CCO[C@](C)(C[C@@H](C)C(=O)[C@H](C)[C@H]3NC(=O)O[C@@]31C)[C@H](O[C@@H]1O[C@H](C)C[C@H](N(C)C)[C@H]1O)[C@H]2C | – | 2 (≈ 2.63 µM) | ≤ 0.06 | > 64 | – | ≤ 0.06 | ≤ 0.06 | 1 (≈ 1.32 µM) | 32 (≈ 42.1 µM) | ≤ 0.06 | 4 (≈ 5.26 µM) | ≤ 0.06
CC[C@H]1OC(=O)[C@H](C)[C@H]2OC/C(=N\OCc3ccccc3)CCO[C@](C)(C[C@@H](C)C(=O)[C@H](C)[C@H]3NC(=O)O[C@@]31C)[C@H](O[C@@H]1O[C@H](C)C[C@H](N(C)C)[C@H]1O)[C@H]2C | 0.125 (≈ 0.162 µM) | 2 (≈ 2.58 µM) | ≤ 0.06 | > 64 | – | ≤ 0.06 | ≤ 0.06 | 2 (≈ 2.58 µM) | > 64 | ≤ 0.06 | 4 (≈ 5.17 µM) | ≤ 0.06
CC[C@H]1OC(=O)[C@H](C)[C@H]2OC/C(=N\OCCCCCc3ccccc3)CCO[C@](C)(C[C@@H](C)C(=O)[C@H](C)[C@H]3NC(=O)O[C@@]31C)[C@H](O[C@@H]1O[C@H](C)C[C@H](N(C)C)[C@H]1O)[C@H]2C | 0.125 (≈ 0.151 µM) | 4 (≈ 4.82 µM) | 0.25 (≈ 0.301 µM) | > 64 | 0.125 (≈ 0.151 µM) | 0.25 (≈ 0.301 µM) | ≤ 0.06 | 4 (≈ 4.82 µM) | 8 (≈ 9.64 µM) | ≤ 0.06 | 8 (≈ 9.64 µM) | 0.25 (≈ 0.301 µM)
CC[C@H]1OC(=O)[C@H](C)[C@H]2OC/C(=N\Oc3ccccc3Cl)CCO[C@](C)(C[C@@H](C)C(=O)[C@H](C)[C@H]3NC(=O)O[C@@]31C)[C@H](O[C@@H]1O[C@H](C)C[C@H](N(C)C)[C@H]1O)[C@H]2C | – | 2 (≈ 2.52 µM) | ≤ 0.06 | 64 (≈ 80.6 µM) | – | ≤ 0.06 | ≤ 0.06 | 2 (≈ 2.52 µM) | 32 (≈ 40.3 µM) | ≤ 0.06 | 4 (≈ 5.04 µM) | ≤ 0.06
CC[C@H]1OC(=O)[C@H](C)[C@H]2OC/C(=N\OCCCc3ccccc3)CCO[C@](C)(C[C@@H](C)C(=O)[C@H](C)[C@H]3NC(=O)O[C@@]31C)[C@H](O[C@@H]1O[C@H](C)C[C@H](N(C)C)[C@H]1O)[C@H]2C | – | 2 (≈ 2.49 µM) | 0.125 (≈ 0.156 µM) | > 64 | – | 0.125 (≈ 0.156 µM) | ≤ 0.06 | 2 (≈ 2.49 µM) | 4 (≈ 4.99 µM) | ≤ 0.06 | 8 (≈ 9.97 µM) | 0.125 (≈ 0.156 µM)
CC[C@H]1OC(=O)[C@H](C)[C@H]2OC/C(=N\OCCCCc3ccccc3)CCO[C@](C)(C[C@@H](C)C(=O)[C@H](C)[C@H]3NC(=O)O[C@@]31C)[C@H](O[C@@H]1O[C@H](C)C[C@H](N(C)C)[C@H]1O)[C@H]2C | 0.25 (≈ 0.306 µM) | 8 (≈ 9.8 µM) | 0.25 (≈ 0.306 µM) | 64 (≈ 78.4 µM) | 0.125 (≈ 0.153 µM) | 0.25 (≈ 0.306 µM) | ≤ 0.06 | 4 (≈ 4.9 µM) | 4 (≈ 4.9 µM) | ≤ 0.06 | 16 (≈ 19.6 µM) | 0.25 (≈ 0.306 µM)
CC[C@H]1OC(=O)[C@H](C)[C@H]2OC/C(=N\Oc3ccc(-c4ccccc4)cc3)CCO[C@](C)(C[C@@H](C)C(=O)[C@H](C)[C@H]3NC(=O)O[C@@]31C)[C@H](O[C@@H]1O[C@H](C)C[C@H](N(C)C)[C@H]1O)[C@H]2C | 0.25 (≈ 0.299 µM) | 8 (≈ 9.57 µM) | 1 (≈ 1.2 µM) | 16 (≈ 19.1 µM) | 0.125 (≈ 0.15 µM) | 0.5 (≈ 0.598 µM) | ≤ 0.06 | 8 (≈ 9.57 µM) | 0.25 (≈ 0.299 µM) | ≤ 0.06 | 2 (≈ 2.39 µM) | 0.5 (≈ 0.598 µM)
CC[C@H]1OC(=O)[C@H](C)[C@H]2OC/C(=N\Oc3cccc(-c4ccccc4)c3)CCO[C@](C)(C[C@@H](C)C(=O)[C@H](C)[C@H]3NC(=O)O[C@@]31C)[C@H](O[C@@H]1O[C@H](C)C[C@H](N(C)C)[C@H]1O)[C@H]2C | 0.125 (≈ 0.15 µM) | 4 (≈ 4.78 µM) | 0.125 (≈ 0.15 µM) | 4 (≈ 4.78 µM) | – | 0.125 (≈ 0.15 µM) | ≤ 0.06 | 4 (≈ 4.78 µM) | 2 (≈ 2.39 µM) | ≤ 0.06 | 4 (≈ 4.78 µM) | 0.125 (≈ 0.15 µM)
CC[C@H]1OC(=O)[C@H](C)[C@H]2OC/C(=N\Oc3cccc(Cl)c3)CCO[C@](C)(C[C@@H](C)C(=O)[C@H](C)[C@H]3NC(=O)O[C@@]31C)[C@H](O[C@@H]1O[C@H](C)C[C@H](N(C)C)[C@H]1O)[C@H]2C | – | 2 (≈ 2.52 µM) | ≤ 0.06 | 32 (≈ 40.3 µM) | – | ≤ 0.06 | ≤ 0.06 | 2 (≈ 2.52 µM) | 8 (≈ 10.1 µM) | ≤ 0.06 | 1 (≈ 1.26 µM) | ≤ 0.06
CC[C@H]1OC(=O)[C@H](C)[C@H]2OC/C(=N\OCCc3ccccc3)CCO[C@](C)(C[C@@H](C)C(=O)[C@H](C)[C@H]3NC(=O)O[C@@]31C)[C@H](O[C@@H]1O[C@H](C)C[C@H](N(C)C)[C@H]1O)[C@H]2C | 0.125 (≈ 0.159 µM) | 2 (≈ 2.54 µM) | ≤ 0.06 | > 64 | – | 0.125 (≈ 0.159 µM) | ≤ 0.06 | 2 (≈ 2.54 µM) | 16 (≈ 20.3 µM) | ≤ 0.06 | 8 (≈ 10.2 µM) | 0.125 (≈ 0.159 µM)
CC[C@H]1OC(=O)[C@H](C)[C@H]2OC/C(=N\Oc3cccnc3)CCO[C@](C)(C[C@@H](C)C(=O)[C@H](C)[C@H]3NC(=O)O[C@@]31C)[C@H](O[C@@H]1O[C@H](C)C[C@H](N(C)C)[C@H]1O)[C@H]2C | 0.25 (≈ 0.329 µM) | 1 (≈ 1.31 µM) | ≤ 0.06 | > 64 | 0.125 (≈ 0.164 µM) | 0.125 (≈ 0.164 µM) | ≤ 0.06 | 1 (≈ 1.31 µM) | 16 (≈ 21 µM) | 0.125 (≈ 0.164 µM) | 4 (≈ 5.26 µM) | 0.125 (≈ 0.164 µM)
CC[C@H]1OC(=O)[C@H](C)[C@H]2OC/C(=N\Oc3ccccc3-c3ccccc3)CCO[C@](C)(C[C@@H](C)C(=O)[C@H](C)[C@H]3NC(=O)O[C@@]31C)[C@H](O[C@@H]1O[C@H](C)C[C@H](N(C)C)[C@H]1O)[C@H]2C | 0.5 (≈ 0.598 µM) | 8 (≈ 9.57 µM) | 0.5 (≈ 0.598 µM) | 16 (≈ 19.1 µM) | 0.5 (≈ 0.598 µM) | 0.5 (≈ 0.598 µM) | ≤ 0.06 | 8 (≈ 9.57 µM) | 16 (≈ 19.1 µM) | ≤ 0.06 | 16 (≈ 19.1 µM) | 0.5 (≈ 0.598 µM)
CC[C@H]1OC(=O)[C@H](C)[C@H]2OC/C(=N\Oc3ccc(Cl)cc3)CCO[C@](C)(C[C@@H](C)C(=O)[C@H](C)[C@H]3NC(=O)O[C@@]31C)[C@H](O[C@@H]1O[C@H](C)C[C@H](N(C)C)[C@H]1O)[C@H]2C | – | 4 (≈ 5.04 µM) | ≤ 0.06 | > 64 | – | ≤ 0.06 | ≤ 0.06 | 4 (≈ 5.04 µM) | 16 (≈ 20.1 µM) | ≤ 0.06 | 2 (≈ 2.52 µM) | ≤ 0.06
